The source of these data is ChEMBL document CHEMBL3351467, “Ligand-free Pd-catalyzed C-N cross-coupling/cyclization strategy: an unprecedented access to 1-thienyl pyrroloquinoxalines for the new approach towards apoptosis” (Eur J Med Chem, 2014).

Calls of active or inactive are those of the source. The rule behind the calls is not given here.

For data set [1], the target named is 3',5'-cyclic-AMP phosphodiesterase 4B (Homo sapiens) (UniProt Q07343). The data set can be described thus: Inhibition of recombinant His-tagged PDE4B1 (unknown origin) expressed in Sf9 cells at 30 uM pre-incubated for 15 mins before cAMP substrate addition by luminescence assay. The essentials:
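PDE4B1 purified in house (10 ng) pre-incubated 15 min with compound or DMSO vehicle. cAMP substrate ([…]) added for 1 h, then reaction stopped and detection reagent applied 10 min in the dark. Luminescence (RLU) read. % inhibition = (RLU vehicle − RLU inhibitor)/RLU vehicle × 100.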

The species named for data set [2] is Danio rerio. The data set can be described thus: Induction of apoptosis in Zebrafish embryo at 1 to 10 uM incubated for 24 to 48 hrs by acridine orange based fluorescence microscopy. Format: functional, organism-based. The essentials: (§1)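 Embryos dechorionated by hand at 24 hpf, 6 per well in two sets, in 0.1% DMSO. Compound added from serially diluted working stocks, kept at 28 °C for 24 h and 48 h. Washed three times in E3, stained 30 min with acridine orange ([…]) in E3, rinsed twice, then examined for apoptosis.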

The species named for data set [3] is Danio rerio. The data set is described as follows: Teratogenicity in Zebrafish embryo assessed as induction of morphological deformities at lower jaw at 1 uM incubated at 28.5 degC until 5 days post fertilization. As to conditions: in vivo, 120 h. The data set is classed as organism-based. The essentials:
(§2)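 Embryos at 1 dpf dechorionated with 0.5 mg/ml pronase E and washed in E3. Exposed 6 per well to compound serially diluted in E3 with a final 0.1% DMSO, at 28.5 °C until 5 dpf. Embryos then washed, anaesthetised with 0.008% tricaine and scored blind for body shape, somites, notochord, tail, intestine, fins, brain, jaws, heart, liver and swim bladder. Phenobarbital (3 mM) served as positive control.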

The species entered for data set [4] is Danio rerio. The data set is described as follows: Hepatotoxicity in Zebrafish embryo at 1 to 3 uM incubated at 28 degC until 7 days post fertilization. The data set is classed as organism-based. As to conditions: in vivo, 168 h. In outline:
(§3)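 Larvae at 4 dpf exposed in 24-well plates, 6 per well in 0.1% DMSO, to final 1, 3, 10 and 30 concentrations, incubated at 28 °C until 7 dpf. Washed in E3 and anaesthetised with tricaine. Images scored for liver size, liver degeneration and yolk sac retention as percentages. Amiodarone served as positive control.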

Data set [5] is filed under the species Danio rerio. The data set is described as follows: Hepatotoxicity in Zebrafish embryo at 10 to 30 uM incubated at 28 degC until 7 days post fertilization. As to conditions: in vivo, 168 h. The data set is classed as organism-based. The essentials: as §3
For data set [6], the species on record is Danio rerio. The data set is described as follows: Toxicity in Zebrafish embryo at 1 to 30 uM. The following applies: in vivo. Format: organism-based. In outline: as §2
The species named for data set [7] is Danio rerio. The data set can be described thus: Toxicity in Zebrafish embryo assessed as induction of changes in body shape at 1 uM. The following applies: in vivo. Format: organism-based. In outline: as §2
The species named for data set [8] is Danio rerio. The data set is described as follows: Toxicity in Zebrafish embryo assessed as induction of changes in somites at 1 uM. As to conditions: in vivo. Format: organism-based. The essentials:
as §2

Data set [9] is filed under the species Danio rerio. The data set can be described thus: Toxicity in Zebrafish embryo assessed as induction of changes in notochords at 1 uM. Format: organism-based, Notochord. As to conditions: in vivo. The essentials:
as §2

For data set [10], the species on record is Danio rerio. The data set is described as follows: Toxicity in Zebrafish embryo assessed as induction of changes in tail region at 1 uM. The data set is classed as organism-based. As to conditions: in vivo. In outline:
as §2

Data set [11] is filed under the species Danio rerio. The data set can be described thus: Toxicity in Zebrafish embryo assessed as induction of changes in fins region at 1 uM. As to conditions: in vivo. The data set is classed as organism-based. In outline: as §2
Data set [12] is filed under the species Danio rerio. The data set can be described thus: Toxicity in Zebrafish embryo assessed as induction of changes in brain region at 1 uM. Format: organism-based. The following applies: in vivo. The essentials:
as §2

The species entered for data set [13] is Danio rerio. The data set can be described thus: Toxicity in Zebrafish embryo assessed as induction of changes in upper jaw region at 1 uM. The data set is classed as organism-based. As to conditions: in vivo. In outline:
as §2

Data set [14] is filed under the species Danio rerio. The data set can be described thus: Toxicity in Zebrafish embryo assessed as induction of changes in heart region at 1 uM. The following applies: in vivo. The data set is classed as organism-based. In outline:
as §2

Data set [15] is filed under the species Danio rerio. The data set can be described thus: Toxicity in Zebrafish embryo assessed as induction of changes in intestine region at 1 uM. Format: organism-based. The following applies: in vivo. In outline:
as §2

For data set [16], the species on record is Danio rerio. The data set is described as follows: Toxicity in Zebrafish embryo assessed as induction of changes in lower jaw region at 1 uM. The data set is classed as organism-based. As to conditions: in vivo. The essentials:
as §2

The species entered for data set [17] is Danio rerio. The data set is described as follows: Toxicity in Zebrafish embryo assessed as induction of changes in liver region at 1 uM. The data set is classed as organism-based. The following applies: in vivo. The essentials:
as §2

The species named for data set [18] is Danio rerio. The data set can be described thus: Toxicity in Zebrafish embryo assessed as induction of changes in swim bladder region at 1 uM. Format: organism-based. As to conditions: in vivo. In outline:
as §2

For data set [19], the species on record is Danio rerio. The data set can be described thus: Induction of apoptosis in Zebrafish embryo incubated for 24 to 48 hrs by acridine orange based fluorescence microscopy. Format: functional, organism-based. In outline: as §1
Data set [20] is filed under the species Danio rerio. The data set can be described thus: Hepatotoxicity in Zebrafish embryo at 28 degC until 7 days post fertilization. The data set is classed as organism-based. The following applies: in vivo, 168 h. In outline: as §3
The species named for data set [21] is Danio rerio. The data set is described as follows: Teratogenicity in Zebrafish embryo incubated at 28.5 degC until 5 days post fertilization. The data set is classed as ADME, organism-based. The following applies: in vivo, 120 h. The essentials:
as §2

The nature of data set [22]: Therapeutic index, ratio of NOAEL in Zebrafish embryos to apoptotic EC50 in Zebrafish embryos. Format: organism-based, Danio rerio. The following applies: read-out: TI.
The species entered for data set [23] is Danio rerio. The data set is described as follows: Toxicity in Zebrafish embryo assessed as induction of changes in body shape at 3000 uM. As to conditions: in vivo. Format: organism-based. In outline:
(§4)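 Embryos at 1 dpf were dechorionated with 0.5 mg/ml pronase E and washed in E3. They were exposed in groups of 6 to compound serially diluted in E3 (final 0.1% DMSO) at 28.5 °C until 5 dpf. Embryos were then washed, anesthetized with 0.008% tricaine, and scored blinded for morphology of body shape, somites, notochord, tail, intestine, fins, brain, jaws, heart, liver and swim bladder.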

For data set [24], the species on record is Danio rerio. The data set can be described thus: Toxicity in Zebrafish embryo assessed as induction of changes in somites at 3000 uM. Format: organism-based. The following applies: in vivo. In outline: as §4
For data set [25], the species on record is Danio rerio. The data set can be described thus: Toxicity in Zebrafish embryo assessed as induction of changes in notochords at 3000 uM. The following applies: in vivo. Format: organism-based, Notochord. In outline:
as §4

The species named for data set [26] is Danio rerio. The data set can be described thus: Toxicity in Zebrafish embryo assessed as induction of changes in tail region at 3000 uM. The data set is classed as organism-based. As to conditions: in vivo. The essentials:
as §4

The species named for data set [27] is Danio rerio. The data set is described as follows: Toxicity in Zebrafish embryo assessed as induction of changes in fins region at 3000 uM. The following applies: in vivo. Format: organism-based. The essentials: as §4
For data set [28], the species on record is Danio rerio. The data set is described as follows: Toxicity in Zebrafish embryo assessed as induction of changes in brain region at 3000 uM. As to conditions: in vivo. The data set is classed as organism-based. In outline:
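Zebrafish embryos collected at 1 dpf, staged, dechorionated with 0.5 mg/ml pronase E and washed in E3 medium. Compound serially diluted in E3 with 0.1% DMSO final. Six embryos per well, exposed at 28.5 °C until 5 dpf, then washed, anaesthetised with 0.008% tricaine and scored for morphology (body shape, somites, notochord, tail, intestine, fins, brain, jaws, heart, liver, swim bladder). Blinded; phenobarbital 3 mM positive control.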

For data set [29], the species on record is Danio rerio. The data set can be described thus: Toxicity in Zebrafish embryo assessed as induction of changes in upper jaw region at 3000 uM. As to conditions: in vivo. The data set is classed as organism-based. The essentials: as §4
The species named for data set [30] is Danio rerio. The data set can be described thus: Toxicity in Zebrafish embryo assessed as induction of changes in heart region at 3000 uM. The data set is classed as organism-based. As to conditions: in vivo. In outline:
as §4

For data set [31], the species on record is Danio rerio. The data set is described as follows: Toxicity in Zebrafish embryo assessed as induction of changes in intestine region at 3000 uM. The data set is classed as organism-based. As to conditions: in vivo. The essentials:
as §4

Data set [32] is filed under the species Danio rerio. The data set is described as follows: Toxicity in Zebrafish embryo assessed as induction of changes in lower jaw region at 3000 uM. The following applies: in vivo. The data set is classed as organism-based. In outline:
as §4

For data set [33], the species on record is Danio rerio. The data set can be described thus: Toxicity in Zebrafish embryo assessed as induction of changes in liver region at 3000 uM. Format: organism-based. As to conditions: in vivo. The essentials:
as §4

The species entered for data set [34] is Danio rerio. The data set is described as follows: Toxicity in Zebrafish embryo assessed as induction of changes in swim bladder region at 3000 uM. As to conditions: in vivo. The data set is classed as organism-based. In outline:
as §4

3',5'-cyclic-AMP phosphodiesterase 4B (Homo sapiens), sequence (Q07343 whole entry): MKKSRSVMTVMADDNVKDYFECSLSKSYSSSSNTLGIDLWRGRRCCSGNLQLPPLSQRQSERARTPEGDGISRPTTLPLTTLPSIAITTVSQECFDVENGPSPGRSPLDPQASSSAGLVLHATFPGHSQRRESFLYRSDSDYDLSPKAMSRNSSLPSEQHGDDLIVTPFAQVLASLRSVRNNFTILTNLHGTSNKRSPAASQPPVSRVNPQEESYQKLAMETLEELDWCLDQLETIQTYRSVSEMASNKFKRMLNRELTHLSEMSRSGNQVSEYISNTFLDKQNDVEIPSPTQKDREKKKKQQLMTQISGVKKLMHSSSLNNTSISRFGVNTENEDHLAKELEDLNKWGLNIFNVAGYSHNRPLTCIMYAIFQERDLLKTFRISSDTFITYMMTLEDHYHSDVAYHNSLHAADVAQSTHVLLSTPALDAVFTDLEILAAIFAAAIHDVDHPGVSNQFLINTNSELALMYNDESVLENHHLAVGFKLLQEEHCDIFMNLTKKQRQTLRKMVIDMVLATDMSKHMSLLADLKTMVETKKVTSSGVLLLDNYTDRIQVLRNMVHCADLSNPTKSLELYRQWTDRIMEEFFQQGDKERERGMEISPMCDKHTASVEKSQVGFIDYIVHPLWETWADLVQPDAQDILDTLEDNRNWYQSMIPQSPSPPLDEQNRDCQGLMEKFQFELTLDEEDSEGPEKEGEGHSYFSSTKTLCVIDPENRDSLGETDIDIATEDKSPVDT

Regarding `CCOC(=O)c1ccsc1-n1c(-c2ccccc2)cc2nc3ccccc3nc21`, the inhibition (usually how much of the control response was suppressed) in data set [1] came to 85%. Besides, the outcome in data set [2] was Active. The Activity result is recorded as “Non-toxic” in data set [3]; “Non-toxic” in data set [4]; “Toxic” in [5]; “Non-toxic” in data set [7]; “Toxic” in data set [8]; “Non-toxic” in [9]. In addition, the Activity entry in [10] is given as “Non-toxic”; in data set [11] it was “Non-toxic”; in data set [12] it was “Toxic”; in [13], “Toxic”; in [14], “Non-toxic”; in data set [15], “Toxic”. Moreover, the Activity result in [16], in data set [17] and in data set [18] was “Toxic” in each case. Besides, the MTC in data set [6] came to 1 µM. Also, the NOAEL (usually the highest dose or exposure tested at which no adverse effect was seen) in data set [6] was below 1 µM; in data set [20], 3 µM; in [21], 1 µM. A half-maximal effect in data set [19] (EC50) was put at 3.22 µM. Also, in data set [22], the selectivity ratio is 0.31.

In the case of `CCC1(c2ccccc2)C(=O)NC(=O)NC1=O` [PHENOBARBITAL], the Activity result in data set [23], in data set [24], in [25], in [26], in data set [27] and in data set [28] was “Toxic” each time. In addition, the Activity entry in [29], in [30], in [31], in data set [32], in data set [33] and in [34] was “Toxic” throughout.
